Results as given in ChEMBL document CHEMBL4350958, “Rational Design of Short Peptide Variants by Using Kunitzin-RE, an Amphibian-Derived Bioactivity Peptide, for Acquired Potent Broad-Spectrum Antimicrobial and Improved Therapeutic Potential of Commensalism Coinfection of Pathogens” (J Med Chem, 2019).
Values after ≈ are worked out from the molar mass of the structure shown.

Key:
Erythrocyte = test: Hemolytic activity in human RBC measured after 1 hr; assay type: ADME, cell-based
Outline: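 Fresh healthy-donor human erythrocytes at ~1% (v/v) in PBS pH 7.4, mixed 1:1 with peptide (1–128 µM), 1 h at 37 °C. After centrifugation at 1000×g, supernatant hemoglobin read at 576 nm. Untreated cells set 0% and 0.1% Triton X-100 set 100%. MHC defined as the concentration giving >10% hemolysis. Three or more independent experiments, triplicates.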

Candida tropicalis = test: Antifungal activity against Candida tropicalis cgmcc2.1975 measured after 48 hrs by broth microdilution method; assay type: functional
Outline: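 Modified CLSI M27-A2 microdilution. Yeast colonies were diluted in MOPS-buffered RPMI 1640 to a final (0.5–1) × 10^3 CFU mL−1 and mixed with an equal volume of peptide serially diluted in 0.2% BSA. After 48 h at 28 °C, MIC was read at A492 as the lowest concentration inhibiting 95% of growth. At least three independent experiments, each with three technical replicates.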

Escherichia coli [1] = test: Antibacterial activity against Escherichia coli ATCC 25922 measured after 18 to 24 hrs in presence of ZnCl2; assay type: functional
[2] = Conformational stability in sodium dodecyl sulfate at 35 uM by CD spectra analysis; assay type: physicochemical
Outline: (§1)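 CD spectra from 190 to 250 nm of peptide at 35 μM in 10 mM PBS, 30 mM SDS micelles or 50% TFE, recorded in a 1.0-mm quartz cell. Ellipticity was converted to mean residue ellipticity. Three independent scans, each averaged over more than 3 runs.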

Staphylococcus aureus [3] = test: Antibacterial activity against Staphylococcus aureus ATCC 29213 measured after 18 to 24 hrs in presence of KCl; assay type: functional
Candida albicans [4] = test: Antifungal activity against Candida albicans cgmcc2.2086 measured after 48 hrs in presence of NaCl by broth microdilution method; assay type: functional
Staphylococcus aureus [5] = test: Antibacterial activity against Staphylococcus aureus ATCC 29213 measured after 18 to 24 hrs in presence of ZnCl2; assay type: functional
Outline: (§2)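 MIC broth microdilution (MHB, 0.2% BSA peptide diluent, A492, 95% inhibition) run in the presence of physiological salts at final concentrations of 6 μM NH4Cl or 8 μM ZnCl2. Three independent assays, each with three technical replicates.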

Staphylococcus aureus [6] = test: Antibacterial activity against Staphylococcus aureus ATCC 29213 measured after 18 to 24 hrs in presence of NH4Cl; assay type: functional; outline: as §2
Candida albicans [7] = test: Fungicidal activity against Candida albicans cgmcc2.2086 incubated for 48 hrs followed by replating on YM agar plate and measured after 48 hrs; assay type: functional
Outline: (§3)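 Yeast diluted in MOPS-buffered RPMI 1640 to (0.5–1) × 10^3 CFU/mL (CLSI M27-A2, modified) and mixed 1:1 with peptide serially diluted in 0.2% BSA. After 48 h at 28 °C, 50 μL per well was plated on YM agar and incubated 48 h at 28 °C. MFC taken as the lowest concentration killing ≥99.9% of cells. Three or more independent experiments, triplicate wells.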

Escherichia coli [8] = test: Bactericidal activity against Escherichia coli K99 incubated for 24 hrs followed by replating on agar plate and measured after overnight incubation; assay type: functional; conditions: for MBC: K99, 24 h, read-out: MBC>99.9
Outline: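 Mid-log bacteria diluted in MHB to (0.5–1) × 10^5 CFU/mL and mixed 1:1 with peptide serially diluted in 0.2% BSA. After 24 h at 37 °C, 50 μL of each mixture was plated on agar and incubated overnight. MBC taken as the lowest concentration killing >99.9% of cells. At least three independent experiments, each with three technical replicates.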

Escherichia coli [9] = test: Bactericidal activity against Escherichia coli ATCC 25922 incubated for 24 hrs followed by replating on agar plate and measured after overnight incubation; assay type: functional; conditions: for MBC: ATCC 25922, 24 h, read-out: MBC>99.9
Outline: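 After the 24 h, 37 °C MHB microdilution (0.5–1 × 10^5 CFU mL−1 inoculum, peptides diluted in 0.2% BSA), 50 μL from each well was plated on agar and incubated overnight. MBC was taken as the lowest concentration killing >99.9% of cells. Three or more independent experiments, each with triplicate technical replicates.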

Candida parapsilosis = test: Fungicidal activity against Candida parapsilosis cgmcc2.3989 incubated for 48 hrs followed by replating on YM agar plate and measured after 48 hrs; assay type: functional; outline: as §3
Staphylococcus aureus [10] = test: Bactericidal activity against Staphylococcus aureus ATCC 29213 incubated for 24 hrs followed by replating on agar plate and measured after overnight incubation; assay type: functional; conditions: for MBC: ATCC 29213, 24 h, read-out: MBC>99.9
Outline: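 After the 24 h, 37 °C MHB microdilution MIC assay, 50 μL from each well was plated on agar and incubated overnight. MBC taken as lowest peptide concentration killing >99.9% of cells. At least three independent experiments, each with three technical replicates.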

[11] = Conformational stability in sodium dodecyl sulfate assessed as beta-sheet conformation by measuring absorption spectra at minimum dichroic band at 35 uM by CD spectra analysis; assay type: physicochemical; outline: as §1
[12] = Conformational stability in sodium dodecyl sulfate assessed as beta-sheet conformation by measuring absorption spectra at maximum dichroic band at 35 uM by CD spectra analysis; assay type: physicochemical; outline: as §1
Pseudomonas aeruginosa = test: Antibacterial activity against Pseudomonas aeruginosa ATCC 27853 assessed as ratio of MBC after and before 30 serial passages at sub-MBC; assay type: functional
Outline: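 P. aeruginosa ATCC 27853 passaged every 24 h by 100-fold dilution in MHB containing sub-MBC drug, for 30 passages. MBC was tested on the cells from each passage. Control cells were passaged in drug-free MHB. Run independently in triplicate with three biological replicates.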

Compound	MHC10 (Erythrocyte) [µM]	MIC95 (Candida tropicalis; cgmcc2.1975, 48 h) [µM]	MIC95 (Escherichia coli [1]) [µM]	Stability [2]	MIC95 (Staphylococcus aureus [3]) [µM]	MIC95 (Candida albicans [4]; cgmcc2.2086, 48 h) [µM]	MIC95 (Staphylococcus aureus [5]) [µM]	MIC95 (Staphylococcus aureus [6]) [µM]	MFC<=99.9 (Candida albicans [7]) [µM]	MBC (Escherichia coli [8]) [µM]	MBC (Escherichia coli [9]) [µM]	MFC<=99.9 (Candida parapsilosis) [µM]	MBC (Staphylococcus aureus [10]) [µM]	Activity [11] [nm]	Wavelength of maximum dichroic band [12] [nm]	further results
H-AAKIILNPKFR-NH2	> 128	> 128	> 128	Unstable	> 128	> 128	> 128	> 128	–	–	–	–	–	–	–	–
H-AARIILRWFRR-NH2	> 128	4	2	–	4	16	2	4	8	4	2	8	8	216 to 220	200	–
POLYMYXIN B	–	–	2	–	32	–	32	32	–	–	–	16	–	–	–	MFC (≥99.9% killing) (Candida albicans [7]): 64 µM; MBC>99.9 (Escherichia coli [8]): 1 µM; MBC>99.9 (Escherichia coli [9]): 4 µM; MIC95 (Candida tropicalis): > 128 µM; MBC>99.9 (Staphylococcus aureus [10]): 64 µM; MIC95 (Candida albicans [4]): 128 µM
H-AARIILRDRFR-NH2	> 128	> 128	> 128	Unstable	> 128	> 128	> 128	> 128	–	–	–	–	–	–	–	–
H-AARIILRPRFR-NH2	> 128	> 128	32	Unstable	> 128	> 128	> 128	> 128	–	32	32	–	–	–	–	–
H-AARIILRARFR-NH2	> 128	4	4	–	8	64	4	4	32	4	4	16	8	216 to 220	200	–
H-AARIILRLRFR-NH2	> 128	4	4	–	2	32	2	2	16	4	8	8	4	216 to 220	200	–
H-AARIILRIRFR-NH2	128	4	4	–	2	32	2	2	8	4	4	8	4	216 to 220	200	–
H-AARIILRGRFR-NH2	> 128	16	4	Unstable	8	> 128	8	16	–	8	8	–	8	–	–	–
H-AARIILRTRFR-NH2	> 128	32	8	–	32	> 128	16	16	–	8	16	–	32	216 to 220	200	–
H-AARIILRFRFR-NH2	> 128	4	4	–	2	32	2	2	16	4	8	8	4	216 to 220	200	–
H-AARIILRNRFR-NH2	> 128	> 128	32	Unstable	> 128	> 128	> 128	> 128	–	32	64	–	–	–	–	–
H-AARRILRWIFR-NH2	> 128	4	8	–	4	32	4	8	8	8	4	16	8	–	–	–
GENTAMICIN	–	–	1	–	1	–	1	1	–	–	–	–	–	–	–	MBC>99.9 (Escherichia coli [8]): 0.5 µM; MBC>99.9 (Escherichia coli [9]): 1 µM; MIC95 (Candida tropicalis): > 128 µM; MBC>99.9 (Staphylococcus aureus [10]): 1 µM; Ratio (Pseudomonas aeruginosa): 32; MIC95 (Candida albicans [4]): > 128 µM
H-AARIILRYRFR-NH2	> 128	16	8	–	8	128	2	4	64	8	16	128	8	216 to 220	200	–
CC(C)(O/N=C(\C(=O)N[C@@H]1C(=O)N2C(C(=O)[O-])=C(C[n+]3ccccc3)CS[C@H]12)c1csc(N)n1)C(=O)O [CEFTAZIDIME]	–	> 128	2	–	16	> 128	16	16	–	1 (≈ 0.547 µg/mL)	2 (≈ 1.09 µg/mL)	–	16 (≈ 8.75 µg/mL)	–	–	–
H-AARIILRRRFR-NH2	> 128	64	8	Unstable	32	> 128	16	16	–	16	16	128	32	–	–	–
